In brackets after ≈: the same amount, converted by molar mass. One block for each compound: values may come before it.
Experiments:
E coli K12 biofilm = test: Biofilm formation inhibition, crystal violet staining; assay type: cell-based, Escherichia coli; conditions: at 2 ug/mL
[1] = system: HaCaT (Immortalized Human Keratinocyte); assay type: cell-based; conditions: 24 h
[2] = system: Staphylococcus aureus ATCC 43300 MRSA; assay type: cell-based; conditions: ATCC 43300, pH 7
[3] = system: Psedomonas aeruginosa ATCC 27853; assay type: cell-based, Pseudomonas aeruginosa; conditions: ATCC 27853, pH 7
[4] = system: HCEC (Immortalized Human Colonic Epithelial Cell); assay type: cell-based; conditions: 24 h
[5] = system: Candida albicans ATCC 90028; assay type: cell-based; conditions: ATCC 90028, pH 7
[6] = system: Klebsiella pneumoniae ATCC 700603; assay type: cell-based; conditions: ATCC 700603, pH 7
[7] = system: Acinetobacter baumannii ATCC 19606; assay type: cell-based; conditions: ATCC 19606, pH 7
[8] = system: Cryptococcus neoformans var. grubii H99 ATCC 20882; assay type: cell-based; conditions: ATCC 20882, pH 7
[9] = system: Escherichia coli ATCC 25922; assay type: cell-based; conditions: ATCC 25922, pH 7
Zeta potential = assay type: physicochemical; conditions: Aqueous solution of 2 mmolar concentration in pH 7
S. aureus JE2 biofilm = test: Biofilm formation inhibition, crystal violet staining; assay type: cell-based, Staphylococcus aureus; conditions: at MIC
Procedure, shortened: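 S. aureus JE2 initial inocula were exposed to test compound in two-fold dilutions from 16 to 4 μg/mL, with vancomycin or gentamicin at 4 to 1 μg/mL as comparators. Biofilm formed was quantified by crystal violet staining.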

Structure (SMILES): CNC(C)C1CCC(N)C(OC2C(N)CC(N)C(OC3OCC(C)(O)C(NC)C3O)C2O)O1 (stereo not shown) [Gen, Gentamicin]
reduction of E coli biofilm formation (E coli K12 biofilm): about 54. 3%

MIC Sa (S. aureus ATCC 43300 MRSA) [2]: >32 µg/mL
MIC Pa (P. aeruginosa ATCC 27853) [3]: >32 µg/mL
MIC Ca (C. albicans ATCC 90028) [5]: >32 µg/mL
MIC Kp (K. pneumoniae ATCC 700603) [6]: >32 µg/mL
MIC Ab (A. baumannii ATCC 19606) [7]: >32 µg/mL
MIC Cn (C. neoformans var. grubii H99 ATCC 20882) [8]: >32 µg/mL
MIC Ec (E. coli ATCC 25922) [9]: >32 µg/mL
Zeta potential (Zeta potential): 18.83 ± 1.69 mV
Structure (SMILES): CCCCCCCC(=O)NCCCC[C@H](NC(=O)CCCCCCC)C(=O)N[C@@H](CCCCN)C(=O)N[C@@H](CCCCN)C(=O)N[C@@H](CCCCN)C(=O)N[C@@H](CCCCN)C(=O)N[C@@H](CCCCN)C(N)=O [PA 8]
IC50 HaCaT [1]: 40.4 µg/mL (≈ 38.9 µM)
IC50 HCEC [4]: 19.3 µg/mL (≈ 18.6 µM)

Zeta potential (Zeta potential): 41.40 ± 1.05 mV
Structure (SMILES): CCCCCCCCCCCCCCCCCC(=O)NCCCC[C@H](NC(=O)CCCCCCCCCCCCCCCCC)C(=O)N[C@@H](CCCCN)C(=O)N[C@@H](CCCCN)C(=O)N[C@@H](CCCCN)C(=O)N[C@@H](CCCCN)C(=O)N[C@@H](CCCCN)C(N)=O [PA 9]

Structure (SMILES): CN[C@H](CC(C)C)C(=O)N[C@H]1C(=O)N[C@@H](CC(N)=O)C(=O)N[C@H]2C(=O)N[C@H]3C(=O)N[C@H](C(=O)N[C@H](C(=O)O)c4cc(O)cc(O)c4-c4cc3ccc4O)[C@H](O)c3ccc(c(Cl)c3)Oc3cc2cc(c3O[C@@H]2O[C@H](CO)[C@@H](O)[C@H](O)[C@H]2O[C@H]2C[C@](C)(N)[C@H](O)[C@H](C)O2)Oc2ccc(cc2Cl)[C@H]1O [Van, Vancomycin]
reduction of MRSA biofilm formation (S. aureus JE2 biofilm): up to 92.80 ± 0.68%

Source: article PMC7199185 (ACS applied materials & interfaces, 2019)
